Laboratory results taken from ChEMBL document CHEMBL1146579, “Antifungal agents from the roots of Cudrania cochinchinensis against Candida, Cryptococcus, and Aspergillus species” (2003).
≈ marks a conversion by molar mass, not a printed value.

Tests used:
Candida albicans [1] = assay: Antifungal activity against Candida albicans ATCC 90028 after 48 to 96 hrs by broth microdilution method; type: functional
Procedure, shortened: (§1)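 Broth microdilution followed NCCLS with slight modification, giving MIC. Compounds were dissolved in DMSO as a 12.8 mg/mL stock and diluted in RPMI-1640, with final solvent below 1%. Yeasts were kept on modified Sabouraud dextrose agar or potato dextrose agar slants, and filamentous fungi on potato dextrose agar.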

Candida parapsilosis = assay: Antifungal activity against Candida parapsilosis ATCC 22019 after 48 to 96 hrs by broth microdilution method; type: functional; conditions: Lodderomyces parapsilosis; procedure, shortened: as §1
Nakaseomyces glabratus = assay: Antifungal activity against Candida glabrata ATCC 90030 after 48 to 96 hrs by broth microdilution method; type: functional; procedure, shortened: as §1
Pichia kudriavzevii = assay: Antifungal activity against Candida krusei ATCC 6258 after 48 to 96 hrs by broth microdilution method; type: functional; procedure, shortened: as §1
Cryptococcus neoformans = assay: Antifungal activity against Cryptococcus neoformans ATCC 90112 after 48 to 96 hrs by broth microdilution method; type: functional
Procedure, shortened: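 Broth microdilution followed NCCLS with slight modification, giving MIC. Yeasts were kept on modified Sabouraud dextrose agar or potato dextrose agar slants, and filamentous fungi on potato dextrose agar.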

Aspergillus fumigatus [2] = assay: Antifungal activity against Aspergillus fumigatus IFM 41374 after 48 to 96 hrs by broth microdilution method; type: functional; procedure, shortened: as §1
Aspergillus fumigatus [3] = assay: Antifungal activity against Aspergillus fumigatus IFM 41236 after 48 to 96 hrs by broth microdilution method; type: functional; procedure, shortened: as §1
Aspergillus nidulans = assay: Antifungal activity against Aspergillus nidulans IFM 5396 after 48 to 96 hrs by broth microdilution method; type: functional; procedure, shortened: as §1
Candida albicans [4] = assay: Antifungal activity against Candida albicans ATCC 90028 after 48 hrs by disk diffusion assay; type: functional
Procedure, shortened: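 Pure compounds were dissolved in MeOH at 10 mg/mL, about 0.4 mg absorbed per 8 mm paper disk, then air-dried. Plates of Yeast Morphology Agar were incubated 48 h at 30 °C, and the diameter of the inhibition zone was measured.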

Candida albicans [5] = assay: Antifungal activity against Candida albicans ATCC 90028 at 100 ug/mL after 48 hrs by disk diffusion assay; type: functional; conditions: ATCC 90028, 48 h, read-out: IZ
Procedure, shortened: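 The 8 mm paper disk was dipped in the solution and air-dried. C. albicans ATCC 90028, preincubated in YPD broth, was the inoculum on Yeast Morphology Agar, incubated 48 h at 30 °C. Read-out was the diameter of the inhibition zone.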

Candida albicans [6] = assay: microbe, parasite or virus in culture; conditions: ATCC 90028, 48 h, read-out: IZ

SMILES | MIC (Candida albicans [1]) [µg/mL] | MIC (Candida parapsilosis) [µg/mL] | MIC (Nakaseomyces glabratus) [µg/mL] | MIC (Pichia kudriavzevii) [µg/mL] | MIC (Cryptococcus neoformans) [µg/mL] | MIC (Aspergillus fumigatus [2]) [µg/mL] | MIC (Aspergillus fumigatus [3]) [µg/mL] | MIC (Aspergillus nidulans) [µg/mL] | inhibition zone (IZ) (Candida albicans [4]) [mm] | zone of inhibition at 100 µg/mL (Candida albicans [5]) [mm] | zone of inhibition at 10 µg/mL (Candida albicans [6]) [mm]
CC1(C)C=Cc2c(cc3oc4c(O)cccc4c(=O)c3c2O)O1 | > 128 | > 128 | > 128 | > 128 | 32 (≈ 103 µM) | > 128 | > 128 | > 128 | – | – | –
CC(C)=CCc1c(O)cc2oc3ccc(O)cc3c(=O)c2c1O | > 128 | > 128 | > 128 | > 128 | 128 (≈ 410 µM) | > 128 | > 128 | > 128 | 9 | – | –
COc1cc(-c2coc3cc(O)cc(O)c3c2=O)ccc1O [3'-O-METHYLOROBOL] | > 128 | > 128 | > 128 | > 128 | > 128 | > 128 | > 128 | > 128 | – | – | –
C[C@@H]1[C@H](O)[C@@H](C)/C=C/C=C/C=C/C=C/C=C/C=C/C=C/[C@H](O[C@@H]2O[C@H](C)[C@@H](O)[C@H](N)[C@@H]2O)C[C@@H]2O[C@](O)(C[C@@H](O)C[C@@H](O)[C@H](O)CC[C@@H](O)C[C@@H](O)CC(=O)O[C@H]1C)C[C@H](O)[C@H]2C(=O)O [AMPHOTERICIN B] | 2 (≈ 2.16 µM) | 2 (≈ 2.16 µM) | 1 (≈ 1.08 µM) | 2 (≈ 2.16 µM) | – | 1 (≈ 1.08 µM) | 1 (≈ 1.08 µM) | 2 (≈ 2.16 µM) | 22 | 18 | –
CC(C)=CCc1c(O)cc2c(c1O)C(=O)CC(c1ccc(O)cc1O)O2 (stereo not drawn) [CUDRAFLAVANONE B] | 64 (≈ 180 µM) | 128 (≈ 359 µM) | 128 (≈ 359 µM) | 64 (≈ 180 µM) | 32 (≈ 89.8 µM) | 64 (≈ 180 µM) | 64 (≈ 180 µM) | 64 (≈ 180 µM) | 9 | – | –
COc1cc(O)c(C(=O)c2cccc(O)c2CC=C(C)C)c(O)c1 [CUDRANONE] | > 128 | > 128 | > 128 | > 128 | > 128 | 32 (≈ 97.5 µM) | 16 (≈ 48.7 µM) | 16 (≈ 48.7 µM) | 9 | – | –
CC(C)=CCc1cc(C(=O)c2cccc(O)c2CC=C(C)C)c(O)cc1O [CUDRAPHENONE B] | 16 (≈ 43.7 µM) | > 128 | 16 (≈ 43.7 µM) | 16 (≈ 43.7 µM) | 4 (≈ 10.9 µM) | 8 (≈ 21.8 µM) | 4 (≈ 10.9 µM) | 8 (≈ 21.8 µM) | – | – | –
CC(C)=CCc1c(O)cccc1C(=O)c1c(O)cc(O)c2c1OC(C)(C)C=C2 [CUDRAPHENONE C] | 64 (≈ 168 µM) | > 128 | > 128 | 64 (≈ 168 µM) | 16 (≈ 42.1 µM) | 16 (≈ 42.1 µM) | 8 (≈ 21 µM) | 32 (≈ 84.1 µM) | 10 | – | –
Clc1ccc(COC(Cn2ccnc2)c2ccc(Cl)cc2Cl)c(Cl)c1 (stereo not drawn) [MICONAZOLE] | 1 (≈ 2.4 µM) | 0.5 (≈ 1.2 µM) | 0.5 (≈ 1.2 µM) | 1 (≈ 2.4 µM) | 0.064 (≈ 0.154 µM) | 0.5 (≈ 1.2 µM) | 0.5 (≈ 1.2 µM) | 0.25 (≈ 0.601 µM) | 14 | – | 15
CC1Oc2cc3oc4c(O)c(O)ccc4c(=O)c3c(O)c2C1(C)C (stereo not drawn) [TOXYLOXANTHONE C] | > 128 | > 128 | 8 (≈ 24.4 µM) | > 128 | 8 (≈ 24.4 µM) | 8 (≈ 24.4 µM) | 8 (≈ 24.4 µM) | 8 (≈ 24.4 µM) | 9 | – | –

Now from value to compound, other results behind:

MIC (Candida albicans [1]) [µg/mL] | MIC (Candida parapsilosis) [µg/mL] | MIC (Nakaseomyces glabratus) [µg/mL] | MIC (Pichia kudriavzevii) [µg/mL] | MIC (Cryptococcus neoformans) [µg/mL] | MIC (Aspergillus fumigatus [2]) [µg/mL] | MIC (Aspergillus fumigatus [3]) [µg/mL] | MIC (Aspergillus nidulans) [µg/mL] | SMILES | inhibition zone (IZ) (Candida albicans [4]) [mm] | zone of inhibition at 100 µg/mL (Candida albicans [5]) [mm] | zone of inhibition at 10 µg/mL (Candida albicans [6]) [mm]
16 (≈ 41.8 µM) | 64 (≈ 167 µM) | 32 (≈ 83.7 µM) | 8 (≈ 20.9 µM) | 2 (≈ 5.23 µM) | 8 (≈ 20.9 µM) | 4 (≈ 10.5 µM) | 16 (≈ 41.8 µM) | CC(C)=CCc1c(O)cccc1C(=O)c1c(O)cc(O)c(CC=C(C)C)c1O [CUDRAPHENONE D] | 11 | – | –
16 (≈ 48.7 µM) | > 128 | 4 (≈ 12.2 µM) | > 128 | 2 (≈ 6.09 µM) | 4 (≈ 12.2 µM) | 4 (≈ 12.2 µM) | 4 (≈ 12.2 µM) | C=CC(C)(C)c1c(O)cc2oc3c(O)c(O)ccc3c(=O)c2c1O [CUDRAXANTHONE S] | 9 | – | –
64 (≈ 188 µM) | > 128 | > 128 | 64 (≈ 188 µM) | 64 (≈ 188 µM) | > 128 | 16 (≈ 47 µM) | 128 (≈ 376 µM) | CC(C)=CCc1c(O)cc(O)c2c1OC(c1ccc(O)cc1)CC2=O (stereo not drawn) [SOPHORAFLAVANONE B] | – | – | –
16 (≈ 47.3 µM) | > 128 | > 128 | > 128 | 4 (≈ 11.8 µM) | 4 (≈ 11.8 µM) | 2 (≈ 5.91 µM) | 2 (≈ 5.91 µM) | CC(C)=CCc1c(O)cc2occ(-c3ccc(O)cc3)c(=O)c2c1O [WIGHTEONE] | 11 | – | –
